According to ChEMBL document CHEMBL1153592, “1,8-Naphthyridine-3-carboxamide derivatives with anticancer and anti-inflammatory activity” (Eur J Med Chem, 2009):
pIC50: −log10 of the molar value. Active and inactive are the calls of the source. The calls are words filed in the database; no cut-off is given here.

Key:
MIA PaCa-2 [1] = experiment: Cytotoxicity against human MIAPaCa2 cells after 72 hrs by MTT assay; type: functional, cell-based; conditions: MIA PaCa-2, 72 h
HBL-100 [2] = experiment: Cytotoxicity against human HBL100 cells after 72 hrs by MTT assay; type: functional, cell-based; conditions: HBL-100, 72 h
K562 [3] = experiment: Cytotoxicity against human K562 cells after 72 hrs by MTT assay; type: functional, cell-based; conditions: K562, 72 h
ECV-304 [4] = experiment: Cytotoxicity against human ECV304 cells after 72 hrs by MTT assay; type: functional, cell-based; conditions: for pIC50: Homo sapiens, ECV-304, 72 h, read-out: IC50
PA-1 [5] = experiment: Cytotoxicity against human PA1 cells after 72 hrs by MTT assay; type: functional, cell-based; conditions: PA-1, 72 h
SW-620 [6] = experiment: Cytotoxicity against human SW620 cells after 72 hrs by MTT assay; type: functional, cell-based; conditions: SW-620, 72 h
KB [7] = experiment: Cytotoxicity against human KB cells after 72 hrs by MTT assay; type: functional, cell-based
[8] = Cytotoxicity against mouse NIH/3T3 cells after 72 hrs by MTT assay; type: cell-based, NIH3T3; conditions: for pIC50: Mus musculus, NIH3T3, 72 h, read-out: IC50; for IC50: nih3t3
DU-145 [9] = experiment: Cytotoxicity against human DU145 cells after 72 hrs by MTT assay; type: functional, cell-based; conditions: DU-145, 72 h
A549 [10] = experiment: Cytotoxicity against human A549 cells after 72 hrs by MTT assay; type: functional, cell-based; conditions: A549, 72 h
[11] = Antiinflammatory activity in C57BL/6 mouse DC assessed as inhibition of LPS-induced IL1-beta production at 0.1 ug/ml after 24 hrs by ELISA; type: functional
Outline: (§1)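 Dendritic cells grown from femoral bone marrow of 8–12-week-old C57BL/6 mice in RPMI-1640 with 10% FBS and 20 ng/ml rmGM-CSF at 37 °C, 5% CO2. Day-6 immature DCs were stimulated with 10 ng/ml LPS plus compound for 24 h. Supernatant cytokine/chemokine measured by ELISA (pg/ml); % change = (B−A)/A×100, versus LPS-stimulated DCs alone.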

[12] = Antiinflammatory activity in C57BL/6 mouse DC assessed as inhibition of LPS-induced IL-6 production at 0.1 ug/ml after 24 hrs by ELISA; type: functional; outline: as §1
[13] = Antiinflammatory activity in C57BL/6 mouse DC assessed as inhibition of LPS-induced IL1-beta production at 1 ug/ml after 24 hrs by ELISA; type: functional; outline: as §1
[14] = Antiinflammatory activity in C57BL/6 mouse DC assessed as inhibition of LPS-induced IL-6 production at 1 ug/ml after 24 hrs by ELISA; type: functional; outline: as §1
K562 [15] = experiment: Cytotoxicity against human K562 cells at 10 uM after 72 hrs by MTT assay; type: functional, cell-based
Outline: (§2)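 Three-day MTT screen with 5000–10,000 cells/well and 72 h compound exposure at the top screening concentration. After 3 h of MTT uptake, lysis with 10% SDS–0.01 N HCl, then A540 read after 1 h. % cytotoxicity = (1 − X/R1)×100, where X is treated minus blank absorbance and R1 is untreated control absorbance.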

KB [16] = experiment: Cytotoxicity against human KB cells at 10 uM after 72 hrs by MTT assay; type: functional, cell-based; outline: as §2
A549 [17] = experiment: Cytotoxicity against human A549 cells at 10 uM after 72 hrs by MTT assay; type: functional, cell-based; outline: as §2
MIA PaCa-2 [18] = experiment: Cytotoxicity against human MIAPaCa2 cells at 10 uM after 72 hrs by MTT assay; type: functional, cell-based; outline: as §2
ECV-304 [19] = experiment: Cytotoxicity against human ECV304 cells at 10 uM after 72 hrs by MTT assay; type: functional, cell-based; outline: as §2
PA-1 [20] = experiment: Cytotoxicity against human PA1 cells at 10 uM after 72 hrs by MTT assay; type: functional, cell-based; outline: as §2
DU-145 [21] = experiment: Cytotoxicity against human DU145 cells at 10 uM after 72 hrs by MTT assay; type: functional, cell-based; outline: as §2
SW-620 [22] = experiment: Cytotoxicity against human SW620 cells at 10 uM after 72 hrs by MTT assay; type: functional, cell-based; outline: as §2
HBL-100 [23] = experiment: Cytotoxicity against human HBL100 cells at 10 uM after 72 hrs by MTT assay; type: functional, cell-based; outline: as §2
[24] = Cytotoxicity against mouse NIH/3T3 cells at 10 uM after 72 hrs by MTT assay; type: cell-based; conditions: nih3t3, 72 h; outline: as §2

| Compound | pIC50 (MIA PaCa-2 [1]) | pIC50 (HBL-100 [2]) | pIC50 (K562 [3]) | pIC50 (ECV-304 [4]) | pIC50 (PA-1 [5]) | pIC50 (SW-620 [6]) | pIC50 (KB [7]) | pIC50 [8] | pIC50 (DU-145 [9]) | pIC50 (A549 [10]) | IC50 [8] | inhibition (INH) [11] | inhibition (INH) [12] | inhibition (INH) [13] | inhibition (INH) [14] | also measured |
| --- | --- | --- | --- | --- | --- | --- | --- | --- | --- | --- | --- | --- | --- | --- | --- | --- |
| C#CCn1cc(C(=O)NC(C(=O)NC2CCCC2)c2ccccc2)c(=O)c2cc(F)c(Cl)nc21 (centres undefined) | 5.77 | 5.29 | 5.23 | 5.49 | 5.74 | 5.47 | 5.46 | 6.40 | 5.49 | < 5.00 |  |  |  |  |  |  |
| C#CCn1cc(C(=O)NC(CC(=O)NC2CCCCC2)c2ccccc2)c(=O)c2cc(F)c(Cl)nc21 (centres undefined) | 5.31 | < 5.00 | 5.21 | 5.01 | 5.64 | < 5.00 | < 5.00 |  | 5.10 | < 5.00 | Not Active |  |  |  |  |  |
| C#CCn1cc(C(=O)NC(CC(=O)Nc2ccccc2)c2ccccc2)c(=O)c2ccc(Cl)nc21 (centres undefined) | 5.52 | 5.40 | 5.11 | 5.40 | 6.27 | 5.54 | < 5.00 | 5.36 | < 5.00 | < 5.00 |  | 28.3% | 69.5% | 99.4% | 75.4% |  |
| C#CCn1cc(C(=O)NC(C(=O)NC2CCCCC2)c2ccccc2)c(=O)c2cc(F)c(Cl)nc21 (centres undefined) | < 5.00 | < 5.00 | < 5.00 | < 5.00 | 5.74 | < 5.00 | < 5.00 | 5.13 | < 5.00 | < 5.00 |  |  |  |  |  |  |
| C#CCn1cc(C(=O)NC(C(=O)Nc2ccccc2)c2ccccc2)c(=O)c2cc(F)c(Cl)nc21 (centres undefined) | < 5.00 | < 5.00 | 5.30 | 5.04 | 6.30 | 5.85 | 5.96 |  | 6.22 | < 5.00 | Not Active | 44.3% | 84.4% | 97% | 99.9% |  |
| COc1cccc2c1C(=O)c1c(O)c3c(c(O)c1C2=O)C[C@@](O)(C(=O)CO)C[C@@H]3O[C@H]1C[C@H](N)[C@H](O)[C@H](C)O1 [DOXORUBICIN] | 6.82 | 6.62 |  |  | 6.20 | 7.10 |  | 6.41 | 7.00 |  |  |  |  |  |  | IC50 (ECV-304 [4]; ecv-304): Not Active |
| C#CCn1cc(C(=O)NC(C(=O)Nc2ccccc2)c2ccccc2)c(=O)c2ccc(Cl)nc21 (centres undefined) | 5.01 | 5.11 | 5.48 | < 5.00 | < 5.00 | 5.66 | 5.68 |  | 5.77 | < 5.00 | Not Active | 82% | 76.5% | 86.3% | 91.7% |  |
| C#CCn1cc(C(=O)NC(C(=O)NC2CCCCC2)c2ccccc2)c(=O)c2cccnc21 (centres undefined) |  |  |  |  |  |  |  |  |  |  |  |  |  |  |  | Activity (K562 [15]): inactive; Activity (KB [16]): inactive; Activity (A549 [17]): inactive; Activity (MIA PaCa-2 [18]): inactive; Activity (ECV-304 [19]): inactive; Activity (PA-1 [20]): inactive; Activity (DU-145 [21]): inactive; Activity (SW-620 [22]): inactive; Activity (HBL-100 [23]): inactive; Activity [24]: Not Active |
| C#CCn1cc(C(=O)NC(C(=O)NC2CCCCC2)c2ccccc2)c(=O)c2ccc(Cl)nc21 (centres undefined) |  |  |  |  |  |  |  |  |  |  |  |  |  |  |  | Activity (K562 [15]): inactive; Activity (KB [16]): inactive; Activity (A549 [17]): inactive; Activity (MIA PaCa-2 [18]): inactive; Activity (ECV-304 [19]): inactive; Activity (PA-1 [20]): inactive; Activity (DU-145 [21]): inactive; Activity (SW-620 [22]): inactive; Activity (HBL-100 [23]): inactive; Activity [24]: Not Active |
